Results published in the M2OR odorant receptor database.

Target: T1, OR2A1 (Homo sapiens) (UniProt Q8NGT9)
T1 sequence (whole entry): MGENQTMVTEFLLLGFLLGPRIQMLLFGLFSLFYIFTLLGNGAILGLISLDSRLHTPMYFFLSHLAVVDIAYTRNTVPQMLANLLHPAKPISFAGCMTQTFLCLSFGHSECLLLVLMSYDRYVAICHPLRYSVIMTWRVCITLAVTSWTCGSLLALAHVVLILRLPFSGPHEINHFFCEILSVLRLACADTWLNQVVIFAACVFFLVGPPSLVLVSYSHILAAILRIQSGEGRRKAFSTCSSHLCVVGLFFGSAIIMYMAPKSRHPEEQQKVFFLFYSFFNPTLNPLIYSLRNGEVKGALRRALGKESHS
Conditions: stereoisomer not certain
How it was run: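 Each receptor–molecule pair is labelled responsive or non-responsive (inactive) according to whether the original authors judged the measured signal statistically different from baseline. The data were taken from the main text and supplementary material of published papers and checked for typos and inconsistencies. Assay methods differed by source, with transient luciferase assays in mammalian cell lines being common.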
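Further: active if original authors judged signal statistically different from baseline.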

Odorant receptor agonist call, inactive:
C=C1CCC2CC1C2(C)C (stereo not drawn)
O=c1ccc2ccccc2o1
CCCCCCCCCCCCCCCC(=O)[O-].[H+]
CCCCCCCCCCCCCC(=O)O
CCCCCCCCCCCCCCC(=O)O
CCCCCCCCCCCCO
CCCCCCCCCC(=O)OCC
Cc1cccc(C)c1C
CC(=O)O
CC(C)=CCCC(C)=CCCC(C)=CCO
CCCO
CCCCCCCC(=O)OC
CCCCC(=O)C(C)=O
CCCCCCCCCC(=O)OC
CC(C=O)Cc1ccc(C(C)(C)C)cc1 (stereo not drawn)
Cc1ccc(C(C)C)cc1
CCC(C)CO (stereo not drawn)
CCCCCCCCCCCCCCCCCC(=O)OCC
C=C(C)C1CC=C(C)CC1 (stereo not drawn)
CCCCCCCCCCCCCC(=O)OC
CCCC(=O)CC
CCCCCCCCO
CCC(O)CC
CCCCCCCCCCCCCCCC(=O)OCC
CCCCCCCCCCCCCCCC(=O)OC
CCCCCCCCCCCCCC(=O)OCC
COc1ccc2[nH]cc(CCNC(C)=O)c2c1
Cc1cnc(C)cn1
